Measurements: ChEMBL document CHEMBL4373672, “A small molecule drug conjugate (SMDC) of DUPA and a duocarmycin built on the solid phase” (Medchemcomm, 2019)

What was measured:
DNA [1] = assay: DNA alkylating activity in human LNCAP cells exhibiting increased cathepsin B activity and overexpressing GCPII assessed as reduction in cell viability incubated for 72 hrs by MTS assay; type: functional, cell-based
Outline: (§1)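 Cell lines from ECACC, grown in supplier-recommended media with 10% foetal calf serum and 2 mM L-glutamine, kept at 1-9 x 10^5 cells/mL, 37 °C, 5% CO2. Seeded at 3 x 10^4 cells/100 μL and exposed in triplicate to compound at 100 μM down to 0.00001 μM (10-fold steps) for 72 h; final DMSO 1%. Stocks in DMSO made fresh each day. Doxorubicin hydrochloride (10 μM) served as the 100% inhibition value. MTS reagent added for 3 h, absorbance read at 490 nm. Three independent runs on different passages; IC50 from curve fit.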

DNA [2] = assay: DNA alkylating activity in GCPII negative human PC3 cells exhibiting increased cathepsin B activity assessed as reduction in cell viability incubated for 72 hrs by MTS assay; type: functional; conditions: PC-3, 72 h; outline: as §1
DNA [3] = assay: DNA alkylating activity in human NCI-H292 cells exhibiting increased cathepsin B activity and overexpressing GCPII assessed as reduction in cell viability incubated for 72 hrs by MTS assay; type: functional, cell-based; conditions: NCI-H292, 72 h; outline: as §1
DNA [4] = assay: DNA alkylating activity in human A549 cells exhibiting increased cathepsin B activity and overexpressing GCPII assessed as reduction in cell viability incubated for 72 hrs by MTS assay; type: functional, cell-based; conditions: A549, 72 h; outline: as §1
DNA [5] = assay: DNA alkylating activity in human MCF7 cells exhibiting increased cathepsin B activity and overexpressing GCPII assessed as reduction in cell viability incubated for 72 hrs by MTS assay; type: functional, cell-based; conditions: MCF7, 72 h; outline: as §1
DNA [6] = assay: DNA alkylating activity in human SKBR3 cells exhibiting increased cathepsin B activity and reduced GCPII expression assessed as reduction in cell viability incubated for 72 hrs by MTS assay; type: functional, cell-based; conditions: SK-BR-3, 72 h; outline: as §1
DNA [7] = assay: DNA alkylating activity in human SK-MEL-28 cells exhibiting increased cathepsin B activity and overexpressing GCPII assessed as reduction in cell viability incubated for 72 hrs by MTS assay; type: functional, cell-based; conditions: SK-MEL-28, 72 h; outline: as §1
DNA [8] = assay: DNA alkylating activity in human GCPII negative 16HBE14o cells deficient of cathepsin B activity assessed as reduction in cell viability incubated for 72 hrs by MTS assay; type: functional; outline: as §1
DNA [9] = assay: DNA alkylating activity in GCPII negative human PC3 cells exhibiting increased cathepsin B activity assessed as reduction in cell viability incubated with GCPII binder 2-PMPA for 1 hr followed by incubation with compound for 48 hrs by MTS assay; type: functional; conditions: PC-3
Outline: (§2)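 Pre-treatment of cells (3 x 10^4/100 μL) with 10 μM 2-PMPA for 1 h. Compound in DMSO was then added in triplicate at 100 μM to 0.0001 μM (10-fold steps), 48 h at 37 °C, 5% CO2; final DMSO 1%. Doxorubicin hydrochloride defined 100% inhibition. MTS reagent for 3 h, absorbance at 490 nm. Three independent runs on different passages.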

DNA [10] = assay: DNA alkylating activity in human LNCAP cells exhibiting increased cathepsin B activity and overexpressing GCPII assessed as reduction in cell viability incubated with GCPII binder 2-PMPA for 1 hr followed by incubation with compound for 48 hrs by MTS assay; type: functional, cell-based; outline: as §2

`NC(=O)c1cc2c3c(cc(O)c2[nH]1)N(C(=O)c1ccc(N)cc1)CC3CCl` (stereo not given) gave an IC50 (DNA [1]) of 15.7 nM, an IC50 (DNA [2]) of 4.7 nM and an IC50 (DNA [3]) of 7.3 nM. It also gave an IC50 (DNA [4]) of 36.6 nM, an IC50 (DNA [5]) of 181 nM and an IC50 (DNA [6]) of 2.3 nM. The IC50 (DNA [7]) was 22.5 nM, the IC50 (DNA [8]) was 85.4 nM and the IC50 (DNA [9]) was 6.1 nM. For the same compound, the IC50 (DNA [10]) was 25.5 nM.
